The text below walks through data of paper PMC3174055 (Biochemical Journal, 2011).

One data set deals with HCT-116 xenograft. Nature of the data set: HCT-116 tumour xenograft efficacy and toxicity. Conditions: QD×7, BEZ-235 10 mg/kg, A66 100 mg/kg. It counts as in vivo, Rag1−/− or NIH-III mice. The procedure, abridged:
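HCT-116 xenografts from 5×10^6 cells s.c. in PBS, in SPF Rag1−/− or NIH-III mice. Once-daily i.p. dosing for 7 days from tumours of about 7 mm. Test compound in 20% hydroxypropyl-β-cyclodextrin; reference inhibitor at 10 mg/kg in 10% ethanol; vehicle controls. Caliper volumes by (L×w²)×π/6; daily weights; euthanasia if weight loss exceeded 20%.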

The nature of data set [1]: Plasma pharmacokinetics in mice. It counts as in vivo, CD-1 mice. Conditions: male, CD-1, mouse, ip, 10 mg/kg.
The next data set concerns U87MG xenograft. In words: U87MG tumour xenograft efficacy and toxicity. It counts as in vivo, Rag1−/− or NIH-III mice. The settings on record: QD×14, BEZ-235 15 mg/kg, A66 100 mg/kg. The method, boiled down: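 U87MG cells (5×10^6, s.c. in PBS) in SPF Rag1−/− or NIH-III mice; treatment started at tumours of about 7 mm. Daily i.p. dosing for 14 days (10 ml/kg, free base). Test compound in 20% hydroxypropyl-β-cyclodextrin; reference inhibitor in 10% ethanol; controls given vehicle. Caliper volume (L×w²)×π/6; daily body weight and toxicity checks; mice killed at >20% weight loss.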

The subject of another data set is SK-OV-3 xenograft. Nature of the data set: SK-OV-3 tumour xenograft efficacy and toxicity. It counts as in vivo, Rag1−/− or NIH-III mice. The settings on record: QD×21, BEZ-235 15 mg/kg, A66 100 mg/kg. The procedure, abridged:
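SPF Rag1−/− or NIH-III mice, 5×10^6 SK-OV-3 cells s.c. in PBS; dosing began at about 7 mm tumours. I.p., 10 ml/kg. Test compound (20% hydroxypropyl-β-cyclodextrin): 100 mg/kg QD×21 or 75 mg/kg BID×16, injections ≥~8 h apart. Reference inhibitor (10% ethanol): 15 mg/kg QD×21. Vehicle controls; 7–8 mice/group. Caliper volume (L×w²)×π/6; daily body weight; final-day TGI; ANOVA-Bonferroni.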

The test system of data set [2] is phosphorylation of Akt/PKB (Ser473, Thr308). Nature of the data set: Insulin-stimulated activation of Akt/PKB in cell lines, Western blotting. The settings on record: for inhibition of insulin-stimulated phosphorylation of Akt/PKB Ser473 and Thr308: cell lines that lack the H1047R mutation, drug 15 min, then 500 nM insulin 5 min; for inhibition of insulin-stimulated activation of Akt/PKB: MCF7 cells. It counts as cell-based. The procedure, abridged: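 Cells serum-starved overnight, then exposed to test compound or DMSO vehicle for 15 min and stimulated with 500 nM insulin for 5 min. Lysates separated by SDS/PAGE, 20 μg protein per lane except T47D, SK-OV-3 and MCF7, and Western blotted for Akt/PKB phosphorylation.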

The test system of data set [3] is panel of 110 protein kinases. Nature of the data set: Protein kinase profiling, panel of 110 protein kinases. It counts as biochemical. The settings on record: 10 μM, Supplementary Figure S1.
The next data set addresses p110γ (Homo sapiens, UniProt P48736). In words: PI3K. It counts as biochemical. Conditions: read-out: IC50 against p110γ; HTRF assay. Background: In TR-FRET formats the signal depends on donor and acceptor labels being close together.
Another data set addresses p110α (Homo sapiens, UniProt P42336). In words: PI3K. It counts as biochemical. Conditions: read-out: IC50 against p110α; HTRF assay.
A further data set has as its target p110α H1047R (Homo sapiens, UniProt P42336, H1047R). In words: PI3K. It counts as biochemical. The settings on record: read-out: IC50 against p110α H1047R; HTRF assay.
Another data set addresses p110δ (Homo sapiens, UniProt O00329). In words: PI3K. It counts as biochemical. The settings on record: read-out: IC50 against p110δ; HTRF assay.
Data set [4] concerns Akt/PKB activation in PTEN-deficient cell lines. Conditions: cited from earlier work.
The next data set concerns the target p110α E545K (Homo sapiens, UniProt P42336, E545K). Nature of the data set: PI3K. It counts as biochemical. The settings on record: read-out: IC50 against p110α E545K; HTRF assay.

Values joined by “and” are separate entries in the source; they are usually repeats but may differ in a detail not shown here. Equal entries are not always repeated.

Sequence of p110γ (P48736 whole entry): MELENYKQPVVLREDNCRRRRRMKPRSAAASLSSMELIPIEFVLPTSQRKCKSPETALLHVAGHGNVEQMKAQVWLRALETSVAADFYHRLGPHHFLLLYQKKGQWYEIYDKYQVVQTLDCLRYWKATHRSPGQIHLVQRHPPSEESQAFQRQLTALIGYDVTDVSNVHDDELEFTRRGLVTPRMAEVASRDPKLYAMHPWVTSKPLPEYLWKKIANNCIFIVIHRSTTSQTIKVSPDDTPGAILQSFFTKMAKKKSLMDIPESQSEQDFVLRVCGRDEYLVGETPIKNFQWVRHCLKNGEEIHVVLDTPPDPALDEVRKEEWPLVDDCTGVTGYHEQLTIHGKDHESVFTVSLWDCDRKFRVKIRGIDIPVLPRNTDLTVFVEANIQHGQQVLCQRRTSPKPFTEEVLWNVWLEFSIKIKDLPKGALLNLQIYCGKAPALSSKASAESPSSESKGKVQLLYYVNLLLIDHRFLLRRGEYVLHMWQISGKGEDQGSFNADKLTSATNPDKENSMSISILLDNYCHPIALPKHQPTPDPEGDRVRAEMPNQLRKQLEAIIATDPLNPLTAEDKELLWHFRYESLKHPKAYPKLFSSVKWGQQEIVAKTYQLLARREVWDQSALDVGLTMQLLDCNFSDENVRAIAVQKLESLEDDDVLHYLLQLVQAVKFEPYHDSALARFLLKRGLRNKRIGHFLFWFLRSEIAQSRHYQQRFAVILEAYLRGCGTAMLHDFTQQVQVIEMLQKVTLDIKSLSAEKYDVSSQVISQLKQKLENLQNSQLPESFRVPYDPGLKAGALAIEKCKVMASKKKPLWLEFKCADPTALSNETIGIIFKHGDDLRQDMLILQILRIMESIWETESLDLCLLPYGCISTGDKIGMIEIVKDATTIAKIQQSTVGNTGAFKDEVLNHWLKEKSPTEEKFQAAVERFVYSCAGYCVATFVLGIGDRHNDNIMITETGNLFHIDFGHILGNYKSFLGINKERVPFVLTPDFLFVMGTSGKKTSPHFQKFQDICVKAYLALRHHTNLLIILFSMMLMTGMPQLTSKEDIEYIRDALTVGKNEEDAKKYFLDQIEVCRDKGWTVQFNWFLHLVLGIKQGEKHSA
Sequence of p110α H1047R (P42336 whole entry H1047R): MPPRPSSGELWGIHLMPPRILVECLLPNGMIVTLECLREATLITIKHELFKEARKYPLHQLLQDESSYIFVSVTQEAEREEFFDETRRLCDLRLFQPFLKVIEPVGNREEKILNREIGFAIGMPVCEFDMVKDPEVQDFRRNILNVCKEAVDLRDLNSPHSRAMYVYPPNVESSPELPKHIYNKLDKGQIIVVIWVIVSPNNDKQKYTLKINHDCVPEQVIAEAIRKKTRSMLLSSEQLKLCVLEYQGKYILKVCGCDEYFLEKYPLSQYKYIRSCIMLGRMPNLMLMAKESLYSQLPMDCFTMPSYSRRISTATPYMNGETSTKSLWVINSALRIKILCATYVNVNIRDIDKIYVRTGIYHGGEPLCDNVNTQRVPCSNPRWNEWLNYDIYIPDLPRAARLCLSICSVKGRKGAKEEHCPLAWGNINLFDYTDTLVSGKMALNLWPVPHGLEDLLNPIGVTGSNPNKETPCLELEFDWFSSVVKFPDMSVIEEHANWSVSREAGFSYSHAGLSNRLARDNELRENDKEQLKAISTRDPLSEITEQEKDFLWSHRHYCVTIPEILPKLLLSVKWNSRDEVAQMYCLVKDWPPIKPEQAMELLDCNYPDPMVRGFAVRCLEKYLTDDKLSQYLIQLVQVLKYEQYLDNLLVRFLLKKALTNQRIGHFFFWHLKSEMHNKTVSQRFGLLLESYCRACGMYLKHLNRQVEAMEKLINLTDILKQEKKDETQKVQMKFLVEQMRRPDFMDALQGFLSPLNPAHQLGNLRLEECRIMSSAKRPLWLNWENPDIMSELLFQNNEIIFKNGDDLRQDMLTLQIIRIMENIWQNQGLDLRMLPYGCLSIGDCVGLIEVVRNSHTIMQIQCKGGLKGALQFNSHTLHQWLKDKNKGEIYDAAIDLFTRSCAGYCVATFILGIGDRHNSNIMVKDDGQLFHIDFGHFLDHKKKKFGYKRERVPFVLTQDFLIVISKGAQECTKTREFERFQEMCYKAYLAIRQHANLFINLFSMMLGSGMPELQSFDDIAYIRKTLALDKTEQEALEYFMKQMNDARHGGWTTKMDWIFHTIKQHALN
Sequence of p110α H1047R (P27986 whole entry partner): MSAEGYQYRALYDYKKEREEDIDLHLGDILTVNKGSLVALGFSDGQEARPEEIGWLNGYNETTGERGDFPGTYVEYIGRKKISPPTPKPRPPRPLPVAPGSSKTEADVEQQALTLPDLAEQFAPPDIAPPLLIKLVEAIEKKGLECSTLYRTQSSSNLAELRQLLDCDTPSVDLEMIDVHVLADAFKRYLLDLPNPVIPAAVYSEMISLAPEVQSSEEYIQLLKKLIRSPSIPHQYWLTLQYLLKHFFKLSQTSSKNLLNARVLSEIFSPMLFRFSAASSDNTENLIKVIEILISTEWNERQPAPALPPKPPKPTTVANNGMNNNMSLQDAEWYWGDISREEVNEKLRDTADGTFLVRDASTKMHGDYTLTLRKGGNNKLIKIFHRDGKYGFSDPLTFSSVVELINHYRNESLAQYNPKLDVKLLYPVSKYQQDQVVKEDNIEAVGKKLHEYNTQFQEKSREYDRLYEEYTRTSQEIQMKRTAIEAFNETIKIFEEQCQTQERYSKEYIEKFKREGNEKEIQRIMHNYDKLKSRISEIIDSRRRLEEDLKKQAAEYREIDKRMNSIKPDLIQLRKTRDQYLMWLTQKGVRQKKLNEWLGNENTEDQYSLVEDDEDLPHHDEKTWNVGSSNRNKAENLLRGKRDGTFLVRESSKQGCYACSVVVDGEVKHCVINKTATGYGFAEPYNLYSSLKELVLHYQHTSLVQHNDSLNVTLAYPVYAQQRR
Sequence of p110α E545K (P42336 whole entry E545K): as the sequence (P42336 whole entry H1047R) above, with E545K, R1047H counted along it
Sequence of p110α E545K (P27986 whole entry partner): as the sequence (P27986 whole entry partner) above
Sequence of p110α (P42336 whole entry): as the sequence (P42336 whole entry H1047R) above, with R1047H counted along it
Sequence of p110α (P27986 whole entry partner): as the sequence (P27986 whole entry partner) above
Sequence of p110δ (O00329 whole entry): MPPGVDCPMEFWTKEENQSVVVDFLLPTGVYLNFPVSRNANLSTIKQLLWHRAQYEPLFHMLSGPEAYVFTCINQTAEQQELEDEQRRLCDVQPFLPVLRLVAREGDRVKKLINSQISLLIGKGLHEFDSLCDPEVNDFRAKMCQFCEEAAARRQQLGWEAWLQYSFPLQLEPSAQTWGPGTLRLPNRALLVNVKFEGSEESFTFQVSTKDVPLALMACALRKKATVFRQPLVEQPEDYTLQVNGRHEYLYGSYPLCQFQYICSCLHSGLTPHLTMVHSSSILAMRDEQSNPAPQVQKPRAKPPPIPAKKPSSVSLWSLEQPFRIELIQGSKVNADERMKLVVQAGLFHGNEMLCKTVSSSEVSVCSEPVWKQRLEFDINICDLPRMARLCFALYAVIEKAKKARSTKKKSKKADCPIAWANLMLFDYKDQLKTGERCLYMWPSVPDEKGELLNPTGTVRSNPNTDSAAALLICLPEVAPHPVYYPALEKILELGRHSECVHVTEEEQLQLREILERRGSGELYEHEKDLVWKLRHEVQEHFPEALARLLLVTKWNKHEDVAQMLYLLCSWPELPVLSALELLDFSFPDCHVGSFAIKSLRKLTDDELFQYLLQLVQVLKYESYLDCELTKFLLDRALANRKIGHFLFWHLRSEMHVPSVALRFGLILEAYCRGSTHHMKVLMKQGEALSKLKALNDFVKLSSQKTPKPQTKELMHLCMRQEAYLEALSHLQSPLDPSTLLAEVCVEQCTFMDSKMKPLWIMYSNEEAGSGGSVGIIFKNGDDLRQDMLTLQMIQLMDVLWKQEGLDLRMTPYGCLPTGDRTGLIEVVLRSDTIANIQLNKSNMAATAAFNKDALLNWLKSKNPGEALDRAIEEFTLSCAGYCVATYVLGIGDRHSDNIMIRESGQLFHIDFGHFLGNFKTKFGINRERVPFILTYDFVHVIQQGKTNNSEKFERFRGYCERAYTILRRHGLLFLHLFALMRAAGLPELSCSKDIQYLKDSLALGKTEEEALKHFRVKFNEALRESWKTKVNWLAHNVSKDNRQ
Sequence of p110δ (P27986 whole entry partner): as the sequence (P27986 whole entry partner) above

A word on the AUC: it is the area under the concentration-time curve, a measure of exposure. Read a low AUC as less exposure. A word on the Cmax: it is the peak of the concentration-time curve. In general, Tmax refers to the time from dosing to the highest level. A word on the half-life: it is the time in which the quantity being followed falls by half. Turning to `Cn1c(=O)n(-c2ccc(C(C)(C)C#N)cc2)c2c3cc(-c4cnc5ccccc5c4)ccc3ncc21` [BEZ-235], in the data set on HCT-116 xenograft (HCT-116, intraperitoneal), the “BWL nadir (%)” value was −5.9±1.8% and the Number of deaths/n was 0/7. Also, the “effect on tumour volume” value in the data set on HCT-116 xenograft (HCT-116 xenograft) is on record as “had no effect”. For the same compound, in [1], the AUC came to 7.33 µM·h, the peak level (Cmax) was 1860 nM, the Tmax was determined as 0.25 h and the half-life was 2.73 h. In addition, in the data set on U87MG xenograft (U87MG xenograft), the “effect on tumour volume / growth” value is listed as “significantly reduced”. In addition, in the data set on U87MG xenograft (U87MG, intraperitoneal), the “BWL nadir (%)” value is listed as −8.4±5.4% and the Number of deaths/n is given as 0/5. Also, the “body weight loss / tolerability” value with SK-OV-3 xenograft is reported as “moderate body weight loss”. In addition, in the data set on SK-OV-3 xenograft (intraperitoneal), the “BWL nadir (%)” value is given as −9.5±6.6%; the Number of deaths/n entry was “four and 4/7”.
For the compound `Cc1ccccc1-n1c(Cn2cnc3c(N)ncnc32)nc2cccc(C)c2c1=O` [IC87114], the “inhibition of insulin-stimulated phosphorylation of Akt/PKB Ser473 and Thr308” value in data set [2] is listed as “not inhibited”. For the same compound, the “inhibitory effects on panel of 110 protein kinases” value (“inhibitory effects on panel” for short) in data set [3] was “do not have any major effects”.
For `O=c1cc(N2CCOCC2)oc2c(-c3ccccc3)cccc12` [LY294002], the “inhibition of phosphorylation of Akt/PKB Ser473 and Thr308” value in [2] (all cell lines tested) is “sensitive”. The “inhibition of insulin-stimulated phosphorylation of Akt/PKB Ser473 and Thr308” value in [2] is given as “effective”.
As usually defined, the IC50 is the concentration that inhibits the measured activity by half. As for `Cc1ccc([N+](=O)[O-])cc1S(=O)(=O)N(C)/N=C/c1cnc2ccc(Br)cn12` [PIK-75], in [2], the “inhibition of insulin-stimulated activation of Akt/PKB” value was “partial inhibitory effect”; the “inhibition of insulin-stimulated phosphorylation of Akt/PKB Ser473 and Thr308” value was “less effective”. Also, on p110γ, the IC50 was 33 nM. Besides, in data set [3], the “inhibitory effects on panel” value is reported as “inhibited a large number of protein kinases”.
Turning to `Cc1cc(C(C)Nc2ccccc2)c2nc(N3CCOCC3)cc(=O)n2c1` (stereo not shown) [TGX-221], the IC50 was > 1000 nM at p110α; > 1000 nM on p110α H1047R; 130 nM on p110δ; > 1250 nM at p110γ; > 1000 nM at p110α E545K. Also, in [4], the “concentration required to induce reduction in Akt/PKB activation” value is 2 µM. Moreover, the “inhibition of insulin-stimulated activation of Akt/PKB” value in data set [2] was “partial inhibitory effect”. Also, the “inhibition of insulin-stimulated phosphorylation of Akt/PKB Ser473 and Thr308” value in data set [2] is listed as “not inhibited”. Besides, the “inhibitory effects on panel” value in [3] is given as “do not have any major effects”.
`COC[C@H]1OC(=O)c2coc3c2[C@@]1(C)C1=C(C3=O)[C@@H]2CCC(=O)[C@@]2(C)C[C@H]1OC(C)=O` [wortmannin]: the “inhibition of insulin-stimulated phosphorylation of Akt/PKB Ser473 and Thr308” value in [2] is listed as “effective”.
